Results: ChEMBL document CHEMBL3286091, “Novel N-linked aminopiperidine-based gyrase inhibitors with improved hERG and in vivo efficacy against Mycobacterium tuberculosis” (J Med Chem, 2014)
≈ marks a conversion by molar mass, not a printed value. Calls of active or inactive are those of the source. The calls are words filed in the database; no cut-off is given here.

Tests used:
[1] = test system: Mycobacterium tuberculosis; test: Antimycobacterial activity against moxifloxacin-resistant Mycobacterium tuberculosis harboring DNA gyraseA G88N mutant; assay type: functional
[2] = test system: Mycobacterium tuberculosis; test: Antimycobacterial activity against spontaneously resistant mutant of Mycobacterium tuberculosis H37Rv at 8 times MIC up to 6 to 8 weeks; assay type: functional, organism-based
Outline: (§1)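 Single-step selection: mid-log H37Rv culture concentrated 100-fold to ~10^10 cfu/mL and plated in dilutions on 7H11 agar with varying drug concentrations. Drug-free plates were counted after 4 weeks at 37 °C and drug plates after 6−8 weeks. Frequency is the colony count on drug plates divided by viable cfu on drug-free plates.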

[3] = test system: Mycobacterium tuberculosis; test: Antimycobacterial activity against 2-oxo-1-(2-(4-((3-oxo-3,4-dihydro-2H-pyrido[3,2-b][1,4]oxazin-6-yl)methylamino)piperidin-1-yl)ethyl)-1,2-dihydroquinoline-7-carbonitrile-resistant Mycobacterium tuberculosis harboring DNA gyraseA A74V mutant; assay type: functional
[4] = test system: Mycobacterium tuberculosis; test: Antimycobacterial activity against 5-(((3S,4R)-3-Fluoro-1-(2-(7-methoxy-2-oxo-1,5-naphthyridin-1(2H)-yl)ethyl)piperidin-4-ylamino)methyl)-2-methylnicotinonitrile-resistant Mycobacterium tuberculosis harboring DNA gyraseA D89N mutant; assay type: functional
[5] = Ratio of MIC for 5-(((3S,4R)-3-Fluoro-1-(2-(7-methoxy-2-oxo-1,5-naphthyridin-1(2H)-yl)ethyl)piperidin-4-ylamino)methyl)-2-methylnicotinonitrile-resistant Mycobacterium tuberculosis harboring DNA gyraseA D89N mutant to MIC for wild-type Mycobacterium tuberculosis H37Rv ATCC 27294; assay type: functional
[6] = test system: Mycobacterium tuberculosis; test: Antimycobacterial activity against spontaneously resistant mutant of Mycobacterium tuberculosis H37Rv at 10 to 20 times MIC up to 6 to 8 weeks; assay type: functional, organism-based; outline: as §1
[7] = Ratio of MIC for 2-oxo-1-(2-(4-((3-oxo-3,4-dihydro-2H-pyrido[3,2-b][1,4]oxazin-6-yl)methylamino)piperidin-1-yl)ethyl)-1,2-dihydroquinoline-7-carbonitrile-resistant Mycobacterium tuberculosis harboring DNA gyraseA A74V mutant to MIC for wild-type Mycobacterium tuberculosis H37Rv ATCC 27294; assay type: functional

SMILES	MIC [1]	Activity [2]	MIC [3]	MIC [4]	Ratio [5]	Activity [6]	Ratio [7]
O=C(O)c1cn(C2CC2)c2cc(N3CCNCC3)c(F)cc2c1=O [CIPROFLOXACIN]	8 µg/mL (≈ 24.1 µM)	inactive	0.25 µg/mL (≈ 0.754 µM)	4 µg/mL (≈ 12.1 µM)	16		
O=C1COc2ccc(CN[C@H]3CCN(CCn4c(=O)ccc5ncc(F)cc54)C[C@H]3F)nc2N1	0.06 µg/mL (≈ 0.128 µM)		>2 µg/mL	>2 µg/mL			
COc1c(N2C[C@@H]3CCCN[C@@H]3C2)c(F)cc2c(=O)c(C(=O)O)cn(C3CC3)c12 [MOXIFLOXACIN]	4 µg/mL (≈ 9.96 µM)		0.06 µg/mL (≈ 0.149 µM)	1 µg/mL (≈ 2.49 µM)		inactive	
CC1COc2c(N3CCN(C)CC3)c(F)cc3c(=O)c(C(=O)O)cn1c23 (centres undefined) [OFLOXACIN]	16 µg/mL (≈ 44.3 µM)		1 µg/mL (≈ 2.77 µM)	4 µg/mL (≈ 11.1 µM)	8		
CO[C@H]1/C=C/O[C@@]2(C)Oc3c(C)c(O)c4c(O)c(c(/C=N/N5CCN(C)CC5)c(O)c4c3C2=O)NC(=O)/C(C)=C\C=C\[C@H](C)[C@H](O)[C@@H](C)[C@@H](O)[C@@H](C)[C@H](OC(C)=O)[C@@H]1C [RIFAMPIN]	0.008 µg/mL (≈ 0.00972 µM)		0.008 µg/mL (≈ 0.00972 µM)	0.015 µg/mL (≈ 0.0182 µM)			
NNC(=O)c1ccncc1 [ISONIAZID]	0.06 µg/mL (≈ 0.438 µM)		0.06 µg/mL (≈ 0.438 µM)	0.03 µg/mL (≈ 0.219 µM)			
COc1cnc2ccc(=O)n(CCN3CC[C@@H](NCc4cnc(C)c(C#N)c4)[C@@H](F)C3)c2c1	0.03 µg/mL (≈ 0.0666 µM)		1 µg/mL (≈ 2.22 µM)	>1 µg/mL	> 16	inactive	> 16
N#Cc1ccc2ccc(=O)n(CCN3CCC(NCc4ccc5c(n4)NC(=O)CO5)CC3)c2c1	0.03 µg/mL (≈ 0.0654 µM)	inactive	2 µg/mL (≈ 4.36 µM)	>2 µg/mL	> 16		> 16
Cc1ncc(CNC2CCN(CCn3c(=O)ccc4ccc(C#N)cc43)CC2)cc1C#N	0.06 µg/mL (≈ 0.141 µM)		>2 µg/mL	>2 µg/mL	> 16		> 16
